Tests used:
[1] = molecular target: T1, Nitric oxide synthase, inducible (Homo sapiens, UniProt P35228); test: Inhibition of human iNOS expressed in HEK293 cells assessed as NO production by transient transfection assay; format: cell-based
How it was run: (§1)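 HEK293 cells grown to ~70% confluence in DMEM/10% FBS with pen/strep. Cells transiently transfected with 10 µg human or murine iNOS plasmid (Fugene 6), 4 h at 37 °C, 10% CO2. Trypsinized, plated at 5 × 10⁵ cells/mL and dosed at once; 1400W 100 µM final as positive control. After 18 h, NO read as DAN fluorescence (10 µg/mL, 20 min RT, then NaOH). EC50 from 3 runs, 10-point curves, n = 8/point.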

[2] = molecular target: T2, Nitric oxide synthase, inducible (Mus musculus, UniProt P29477); test: Inhibition of mouse iNOS expressed in HEK293 cells assessed as NO production in by transient transfection assay; format: cell-based; how it was run: as §1
T2 sequence (P29477 whole entry): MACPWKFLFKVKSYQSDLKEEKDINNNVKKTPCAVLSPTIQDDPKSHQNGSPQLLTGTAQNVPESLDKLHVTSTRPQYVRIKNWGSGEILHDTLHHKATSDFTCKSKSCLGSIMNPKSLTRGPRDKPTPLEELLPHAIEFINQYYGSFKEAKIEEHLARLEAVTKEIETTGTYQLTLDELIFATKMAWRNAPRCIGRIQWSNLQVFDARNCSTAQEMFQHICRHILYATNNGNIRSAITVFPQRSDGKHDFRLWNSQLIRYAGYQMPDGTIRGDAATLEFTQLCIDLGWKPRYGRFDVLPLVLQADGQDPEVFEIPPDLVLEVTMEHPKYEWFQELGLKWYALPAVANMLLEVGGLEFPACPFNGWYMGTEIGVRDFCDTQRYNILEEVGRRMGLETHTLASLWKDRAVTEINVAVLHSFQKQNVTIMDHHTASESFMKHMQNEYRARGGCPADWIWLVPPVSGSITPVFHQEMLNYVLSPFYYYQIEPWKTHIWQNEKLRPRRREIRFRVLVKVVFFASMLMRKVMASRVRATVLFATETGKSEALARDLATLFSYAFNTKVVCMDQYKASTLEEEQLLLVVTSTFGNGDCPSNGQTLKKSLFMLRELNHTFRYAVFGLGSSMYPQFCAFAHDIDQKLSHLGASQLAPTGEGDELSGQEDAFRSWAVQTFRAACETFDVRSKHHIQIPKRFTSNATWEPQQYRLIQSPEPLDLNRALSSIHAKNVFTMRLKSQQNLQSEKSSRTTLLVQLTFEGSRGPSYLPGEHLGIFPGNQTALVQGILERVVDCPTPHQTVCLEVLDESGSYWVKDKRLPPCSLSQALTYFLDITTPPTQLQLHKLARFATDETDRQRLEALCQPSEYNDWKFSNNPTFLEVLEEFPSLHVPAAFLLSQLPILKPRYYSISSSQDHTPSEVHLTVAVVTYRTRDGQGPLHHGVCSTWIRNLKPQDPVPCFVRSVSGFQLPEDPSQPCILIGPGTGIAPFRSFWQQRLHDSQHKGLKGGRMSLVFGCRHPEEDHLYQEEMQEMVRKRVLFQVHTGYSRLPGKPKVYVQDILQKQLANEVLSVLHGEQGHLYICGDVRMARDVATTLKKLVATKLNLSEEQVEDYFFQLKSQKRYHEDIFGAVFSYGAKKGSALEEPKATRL

Nitric oxide synthase 3 = molecular target: T3, Nitric oxide synthase 3 (Homo sapiens, UniProt P29474); test: Inhibition of human eNOS expressed in HEK293 cells assessed as NO production by transient transfection assay; format: cell-based
T3 sequence (P29474 whole entry): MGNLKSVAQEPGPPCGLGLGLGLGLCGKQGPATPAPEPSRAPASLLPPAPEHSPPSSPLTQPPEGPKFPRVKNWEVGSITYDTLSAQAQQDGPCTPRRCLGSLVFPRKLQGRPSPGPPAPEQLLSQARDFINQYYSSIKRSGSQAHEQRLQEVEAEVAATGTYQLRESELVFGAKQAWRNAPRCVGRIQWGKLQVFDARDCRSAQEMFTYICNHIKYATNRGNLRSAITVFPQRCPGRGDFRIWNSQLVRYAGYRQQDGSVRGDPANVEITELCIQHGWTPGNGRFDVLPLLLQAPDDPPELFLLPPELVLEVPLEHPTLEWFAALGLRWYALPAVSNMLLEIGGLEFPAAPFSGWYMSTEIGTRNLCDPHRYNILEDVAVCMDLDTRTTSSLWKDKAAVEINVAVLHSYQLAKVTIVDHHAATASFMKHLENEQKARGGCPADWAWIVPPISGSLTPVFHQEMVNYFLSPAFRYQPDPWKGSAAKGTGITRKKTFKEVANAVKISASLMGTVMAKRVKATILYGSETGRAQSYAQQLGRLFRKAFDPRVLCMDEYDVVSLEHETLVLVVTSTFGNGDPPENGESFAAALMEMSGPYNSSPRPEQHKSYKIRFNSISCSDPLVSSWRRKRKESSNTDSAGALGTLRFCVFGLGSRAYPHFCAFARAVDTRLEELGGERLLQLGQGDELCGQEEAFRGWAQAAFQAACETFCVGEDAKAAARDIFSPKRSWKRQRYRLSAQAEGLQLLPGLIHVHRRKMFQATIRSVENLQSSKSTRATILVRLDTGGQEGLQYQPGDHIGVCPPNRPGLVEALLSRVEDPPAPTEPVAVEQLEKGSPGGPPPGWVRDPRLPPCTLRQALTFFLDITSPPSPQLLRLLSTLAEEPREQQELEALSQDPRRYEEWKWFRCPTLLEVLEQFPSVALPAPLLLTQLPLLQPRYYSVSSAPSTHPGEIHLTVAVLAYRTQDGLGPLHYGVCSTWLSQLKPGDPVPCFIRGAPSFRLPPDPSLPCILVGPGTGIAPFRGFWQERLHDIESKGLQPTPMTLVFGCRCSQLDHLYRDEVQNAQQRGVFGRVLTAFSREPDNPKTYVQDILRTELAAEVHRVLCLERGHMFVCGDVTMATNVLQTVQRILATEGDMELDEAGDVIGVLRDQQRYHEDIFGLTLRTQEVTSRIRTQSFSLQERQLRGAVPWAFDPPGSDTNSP
How it was run: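 HEK293 cells grown to ~70% confluence in DMEM/10% FBS with pen/strep, transfected with 15 µg human eNOS plasmid plus Fugene 6 (3:1 µL:µg), 4 h at 37 °C, 10% CO2. Cells replated at 5 × 10⁵/mL, compound added at once, 24 h incubation, then A23187 (83 nM final). After 18 h, NO read by DAN fluorescence.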

Nitric oxide synthase 1 = Nitric oxide synthase 1 (Homo sapiens, UniProt P29475); test: Inhibition of human nNOS expressed in HEK293 cells assessed as NO production by transient transfection assay; format: cell-based
Mus musculus = test: Reduction of plasma nitrate level in LPS-challenged BALB/c mouse at 30 mg/kg, po; format: functional; set-up: scale not given: the % may be the effect or the level left
How it was run: (§2)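 Male Balb/c mice were dosed by oral gavage (90% PEG/5% Tween 80/5% PVP + 90% CMC (0.5% w/v)) at t = 0 h, 30 mg/kg for single-dose lines. LPS 10 mg/kg ip in 0.9% NaCl followed immediately. At 6 h, EDTA plasma was taken for nitrate and drug levels. Nitrate reduction is relative to vehicle; ED50 came from full oral dose-response.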

[3] = Drug level in LPS-challenged BALB/c mouse plasma at 30 mg/kg, po after 6 hrs; format: ADME, organism-based; set-up: dose 30 mg/kg, route oral; how it was run: as §2
[4] = molecular target: T1, Nitric oxide synthase, inducible; test: Inhibition of human iNOS expressed in HEK293 cells assessed as NO production at 100 uM by transient transfection assay; format: cell-based

T1 sequence (P35228 whole entry): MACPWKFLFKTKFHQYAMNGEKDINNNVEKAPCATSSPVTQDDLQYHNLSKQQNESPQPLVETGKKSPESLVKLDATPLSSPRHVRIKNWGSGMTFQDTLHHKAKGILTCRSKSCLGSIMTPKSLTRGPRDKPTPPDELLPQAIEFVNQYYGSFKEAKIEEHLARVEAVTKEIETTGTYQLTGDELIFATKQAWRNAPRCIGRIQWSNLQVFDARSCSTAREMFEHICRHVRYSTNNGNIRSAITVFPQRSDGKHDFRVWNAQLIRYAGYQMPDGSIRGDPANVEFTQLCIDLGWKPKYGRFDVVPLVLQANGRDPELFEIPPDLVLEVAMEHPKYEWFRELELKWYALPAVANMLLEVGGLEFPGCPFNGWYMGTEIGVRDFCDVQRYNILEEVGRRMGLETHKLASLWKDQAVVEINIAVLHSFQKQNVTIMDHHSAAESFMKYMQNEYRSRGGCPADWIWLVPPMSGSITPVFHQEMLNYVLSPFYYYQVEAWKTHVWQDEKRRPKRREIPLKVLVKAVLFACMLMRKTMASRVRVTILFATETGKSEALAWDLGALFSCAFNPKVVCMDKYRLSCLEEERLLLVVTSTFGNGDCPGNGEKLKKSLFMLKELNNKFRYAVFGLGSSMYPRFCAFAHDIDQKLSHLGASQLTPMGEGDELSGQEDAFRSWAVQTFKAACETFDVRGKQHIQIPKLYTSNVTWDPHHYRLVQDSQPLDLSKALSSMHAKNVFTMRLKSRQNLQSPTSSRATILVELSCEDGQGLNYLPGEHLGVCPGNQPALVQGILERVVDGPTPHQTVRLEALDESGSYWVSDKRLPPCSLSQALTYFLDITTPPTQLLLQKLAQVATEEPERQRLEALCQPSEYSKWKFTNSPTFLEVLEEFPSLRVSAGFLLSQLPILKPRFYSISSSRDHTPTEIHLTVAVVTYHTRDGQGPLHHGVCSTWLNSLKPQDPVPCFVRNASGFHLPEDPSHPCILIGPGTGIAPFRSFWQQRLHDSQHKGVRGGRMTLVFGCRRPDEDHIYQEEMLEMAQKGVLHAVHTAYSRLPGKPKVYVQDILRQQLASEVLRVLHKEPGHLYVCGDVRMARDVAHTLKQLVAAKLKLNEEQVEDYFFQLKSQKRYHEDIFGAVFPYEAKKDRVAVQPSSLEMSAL
Sequence of Nitric oxide synthase 1 (P29475 whole entry): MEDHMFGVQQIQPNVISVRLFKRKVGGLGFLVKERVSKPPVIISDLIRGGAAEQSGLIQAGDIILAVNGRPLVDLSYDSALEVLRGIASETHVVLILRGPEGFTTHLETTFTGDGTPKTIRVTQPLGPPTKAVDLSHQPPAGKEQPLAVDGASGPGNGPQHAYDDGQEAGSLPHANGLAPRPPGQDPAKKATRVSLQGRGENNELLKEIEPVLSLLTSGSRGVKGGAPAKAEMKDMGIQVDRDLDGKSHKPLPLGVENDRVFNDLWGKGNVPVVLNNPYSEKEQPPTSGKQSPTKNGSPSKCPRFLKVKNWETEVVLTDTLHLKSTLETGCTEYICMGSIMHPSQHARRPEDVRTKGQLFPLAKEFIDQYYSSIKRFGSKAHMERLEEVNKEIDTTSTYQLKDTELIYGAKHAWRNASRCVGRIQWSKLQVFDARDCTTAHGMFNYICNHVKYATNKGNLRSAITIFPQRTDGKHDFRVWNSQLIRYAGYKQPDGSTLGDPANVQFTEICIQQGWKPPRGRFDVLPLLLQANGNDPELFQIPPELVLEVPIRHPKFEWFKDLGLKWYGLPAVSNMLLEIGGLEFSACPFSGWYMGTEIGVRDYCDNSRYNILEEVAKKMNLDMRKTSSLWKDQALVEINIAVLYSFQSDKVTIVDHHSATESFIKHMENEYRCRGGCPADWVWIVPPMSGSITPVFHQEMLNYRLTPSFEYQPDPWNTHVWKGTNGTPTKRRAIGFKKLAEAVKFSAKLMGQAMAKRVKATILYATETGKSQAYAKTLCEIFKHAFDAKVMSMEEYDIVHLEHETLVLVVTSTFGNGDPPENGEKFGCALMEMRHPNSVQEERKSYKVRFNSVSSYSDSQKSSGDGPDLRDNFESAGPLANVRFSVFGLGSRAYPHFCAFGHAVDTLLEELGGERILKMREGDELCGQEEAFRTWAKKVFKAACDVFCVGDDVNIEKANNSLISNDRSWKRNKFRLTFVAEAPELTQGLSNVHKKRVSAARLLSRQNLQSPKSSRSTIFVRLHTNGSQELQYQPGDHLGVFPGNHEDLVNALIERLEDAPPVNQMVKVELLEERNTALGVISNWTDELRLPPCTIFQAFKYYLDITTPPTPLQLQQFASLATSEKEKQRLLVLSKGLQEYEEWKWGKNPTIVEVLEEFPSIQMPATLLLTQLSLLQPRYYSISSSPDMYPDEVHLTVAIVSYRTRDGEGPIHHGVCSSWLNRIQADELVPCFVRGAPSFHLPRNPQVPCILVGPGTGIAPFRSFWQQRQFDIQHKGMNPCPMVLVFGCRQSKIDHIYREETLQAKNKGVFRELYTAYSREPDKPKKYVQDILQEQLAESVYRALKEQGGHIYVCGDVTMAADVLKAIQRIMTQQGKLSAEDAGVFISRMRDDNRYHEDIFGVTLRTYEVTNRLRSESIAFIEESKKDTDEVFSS

Compound	EC50 [1]	EC50 [2]	concentration at 6 h [3]	inhibition [4]	EC50 (Nitric oxide synthase 3)	EC50 (Nitric oxide synthase 1)	Activity (Mus musculus)
Cc1noc(C)c1C(=O)N(Cc1cc(=O)[nH]c2c(F)c(F)ccc12)c1cccc(Cl)c1	3 nM	22 nM			1200 nM	97 nM	67%
Cc1ncsc1C(=O)N(Cc1c[n+]([O-])cc2c(F)cccc12)c1cccc(Cl)c1	87 nM	660 nM	39 ng/mL				20%
Cc1ncsc1C(=O)N(Cc1ccnc2c(F)cccc12)c1cccc(Cl)c1	> 100000 nM			< 50%			
Cc1ncsc1C(=O)N(Cc1c(F)c(=O)[nH]c2c(F)cccc12)c1cccc(Cl)c1	26 nM	130 nM			35000 nM	> 10000 nM	29%
COc1cc(CN(C(=O)c2scnc2C)c2cccc(Cl)c2)c2cccc(F)c2n1	> 100000 nM			< 50%			

Continued, in another order:

EC50 [1]	EC50 [2]	concentration at 6 h [3]	inhibition [4]	Compound	EC50 (Nitric oxide synthase 3)	EC50 (Nitric oxide synthase 1)	Activity (Mus musculus)
> 100000 nM			< 50%	Cc1ncsc1C(=O)N(Cc1cc(=O)n(C)c2c(F)cccc12)c1cccc(Cl)c1			
> 100000 nM			< 50%	Cc1ncsc1C(=O)N(Cc1cc[nH]c(=O)c1)c1cccc(Cl)c1			
